Hits are enriched below; roughly 4.8% of the tested compounds scored in any of these assays.
Beta cell apopt: inhibitors of cytokine-induced beta cell apoptosis, primary screen, luminescence. protection from apoptosis, % (no concentration beside the values). AID 435005, 2010. 300,000 tested, 0.8% active. INS-1E cytokine-induced death, ATP luminescence, 48 h; percent of positive-control rescue, neutral wells zero;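 active = Every replicate reaches about 75%, or at least half do and their mean reaches it too, limit read from the data; inconclusive = At least half of replicates reach the limit but their mean does not; inactive = Under half of replicates reach the limit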;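 note: 0% = cytokine-treated negative control wells and 100% = positive control rescue; higher means more ATP so stronger rescue from cytokine killing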
Mdm2-MdmX inh: inhibitors of human Mdm2-MdmX association, primary screen, cell-based, luminescence, split luciferase, SaOS-2, uHTS; SaOS-2 split-luciferase Mdm2/MdmX complementation; inhibition, % at 8 µM; 330,000 tested, 3% active; AID 485346, 2010;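 active = inhibition of at least 50% at 8 µM in the primary screen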
CSC inhib: cancer stem cell viability inhibitors, primary screen, luminescence. cancer stem cell-like cells viability. inhibition, % at 7.5 µM. 300,000 tested, 1.1% active; in the data active = inhibition above about 75%; inconclusive = no clear call, values can overlap the other calls; tested in HMLE shEcad cells
XBP1 UPR activ: activators of adaptive XBP1 UPR arm, primary screen, cell-based, CHO-XBP1 luciferase reporter, luminescence, uHTS; IRE1-XBP1 UPR activation; percent of tunicamycin response, DMSO as zero; activation, % at 20 µM; 330,000 tested, 0.33% active;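 active = versus positive control, 20 µM dose yields 30% or more activation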;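 note: 100% = tunicamycin at 10 µg/mL and 0% = DMSO only wells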
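Material – CHO cell line with stable XBP1 luciferase reporter · Buffer or medium – F12 plus 10% FBS · Compound – single point, 20 µM final compound, 1% DMSO · Schedule – 16-18 h cell attachment at 37 °C, then 6 h compound exposure · Signal – Steady-Glo luminescence read · Benchmarks – high control tunicamycin 10 µg/mL final, low control DMSO vehicle only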
UPR CHOP act: activators of apoptotic CHOP UPR arm, primary screen, cell-based, CHO-CHOP luciferase reporter, luminescence, uHTS; UPR activation; percent of tunicamycin response over DMSO baseline; activation, % at 10 µM; 330,000 tested, 0.34% active; AID 449763, 2010;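 active = at 10 µM dose, activation of 40% or more, normalized to positive control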;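 note: 100% = tunicamycin at 10 µg/mL and 0% = DMSO alone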
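Test system: CHO CHOP reporter cells. Input: 500 CHO-CHOP cells per well. Medium: F12 with 10% FBS. Technique: luciferase luminescence. Measure: percent activation relative to tunicamycin control. Dosing: 10 µM compound, 0.5% DMSO. Timing: 16-18 h cell attachment, then 6 h compound exposure, 37 °C.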
SKKanGAS inh: S. pyogenes SKKanGAS growth inhibitors in kanamycin, primary screen, streptokinase expression inhibitor project, SKKanGAS strain, BacTiter-Glo luminescence. 6 h. inhibition, % at 7.5 µM. AID 1662, 2009. 300,000 tested, 1.3% active;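 active = mean replicate score, as percent of positive control median, at least 50; inconclusive = mean below 50 but one replicate at or above 50; inactive = mean and every replicate below 50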;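 note: strain carries kanamycin resistance gene driven by streptokinase promoter and grows in 40 µg/ml kanamycin; loss of luminescence reflects streptokinase promoter inhibition or plain growth inhibition; 0% = median of DMSO wells and 100% = positive control at its reference dose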
Mdm2 MdmX conf: Mdm2-MdmX complex disruptors, retested hits, confirmation, luminescence, single concentration | 10,000 tested, 55% active | shares compounds with Mdm2-MdmX inh | Mdm2-MdmX binding, luminescent assay | inhibition, % at 8 µM; in the data active = inhibition above about 40%
FLuc counter: full-length luciferase signal inhibition, confirmation, counter-screen for Mdm2/MdmX interaction inhibitor project, cell-based, single concentration, SaOS-2. shares compounds with Mdm2-MdmX inh. SaOS-2 full-length luciferase counterscreen, luminescence. inhibition, % at 8 µM. 6,200 tested, 77% active;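 active = mean inhibition at 8 µM reaching about 37%, which flags the compound as non-specific, limit read from the data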;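 note: p53-null SaOS-2 cells with luciferase driven by a doxycycline-inducible promoter; compound on cells about two nights before reading with doxycycline added after day one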
* = called active by the depositor; ? = inconclusive; · = no result given.

SMILES | Beta cell apopt | Mdm2-MdmX inh | CSC inhib | XBP1 UPR activ | UPR CHOP act | SKKanGAS inh | Mdm2 MdmX conf | FLuc counter
COc1ccccc1NS(=O)(=O)c1ccc(C(=O)N2CCN(c3ccccc3)CC2)cc1 | 4 | 7 | -18 | -4 | 0 | · | · | ·
Cc1nn(-c2ccccc2)c2[nH]c(=O)c(CNCc3ccc4c(c3)OCO4)cc12 | 1 | 12 | · | 2 | -1 | -2 | · | ·
Cc1cc(Cl)n2nc(C)c(-c3ccc(Cl)cc3)c2n1 | -1 | 91* | 18 | 6 | 2 | · | 52* | 15
COc1cc(/C=N/NC2=NCCCCC2)ccc1O | 0 | 21 | -4 | 3 | 1 | 0 | · | ·
COc1ccc(-c2oc(NC(=O)CSc3nncn3C)c(C#N)c2-c2ccc(OC)cc2)cc1 | 2 | 63* | 0 | -2 | 1 | 37 | 54* | 70*
COC(=O)c1c(NC(=O)/C=C/C(=O)O)sc(C)c1-c1ccc(C)c(C)c1 | 4 | 53* | 46 | -3 | 0 | 16 | 22 | ·
COc1ccc(CNCC(O)(c2ccccc2)c2ccc(Cl)cc2)cc1 (stereo unspecified) | 8 | 50* | 10 | 3 | -1 | 3 | 4 | ·
COc1ccc2c(c1OC)C(=O)N1c3ccccc3C(=O)N(c3ccc(F)cc3)C21 (stereo unspecified) | 4 | 57* | 11 | -1 | -1 | -5 | 44* | 89*
CCc1ccc(-c2cc3c(=O)n(CC(=O)NCCN4CCCCC4C)nc(C)n3n2)cc1 (stereo unspecified) | 11 | 68* | 80* | 0 | 2 | -1 | 25 | ·
COc1ccc(S(=O)(=O)N2CCCC2CNC(=O)C(=O)NCCc2ccccc2)cc1 (stereo unspecified) | 11 | 60* | 41 | 1 | 2 | 0 | 67* | 64*
OCCNc1c2ccccc2nc2ccccc12 | · | 61* | 12 | -1 | 1 | 11 | 56* | 37*
Cc1ccccc1C(=O)OCC(=O)NCC1COc2ccccc2O1 (stereo unspecified) | · | -16 | · | 0 | 1 | · | · | ·
Cc1ccc(NC(=O)c2cc3c(CO)cnc(C)c3oc2=Nc2cccc(C(N)=O)c2)cc1 | 3 | 78* | 4 | -4 | 1 | 4 | 64* | 48*
COc1ccc(-c2oc3ccc(-c4ccc5c(c4)OCO5)cc3c2-c2ccc(OC)nc2)cc1 | 4 | 17 | 35 | -2 | -1 | 7 | · | ·
COc1ccc(C2CC(c3cccc(F)c3)=NN2c2ccc(S(N)(=O)=O)cc2)cc1 (stereo unspecified) | · | 81* | · | 2 | 5 | · | 10 | ·
Cc1cc(C(=O)CSc2nnc(-c3ccccc3)n2-c2ccccc2)c(C)n1-c1ncn[nH]1 | -3 | 2 | -11 | 0 | 2 | 3 | · | ·
Cc1cc(NC(=O)C(C)SCC(=O)OCC(=O)N(C)c2ccccc2)no1 (stereo unspecified) | 1 | 17 | 2 | -2 | 2 | -1 | · | ·
O=C(NNc1ccccc1Br)C(O)(c1cccc(C(F)(F)F)c1)c1cccc(C(F)(F)F)c1 | 125* | 94* | 12 | 2 | 17 | 101* | 78* | 87*
COc1ccc(-n2c(C)c([N+](=O)[O-])c3ccc(O)c(CN(C)C)c32)cc1 | -10 | 79* | -6 | -3 | -3 | 4 | 90* | 53*
CC(=O)Nc1nnc(-c2ccco2)o1 | -7 | -4 | 8 | -1 | -2 | 0 | · | ·

Bioassay records deposited in PubChem by several laboratories.
